As usually defined, the MIC is the smallest concentration in the dilution series that meets the test's criterion for growth inhibition.

Here are results for 13 compounds from ChEMBL document CHEMBL4610116, “Salicylanilide Analog Minimizes Relapse of Clostridioides difficile Infection in Mice” (J Med Chem, 2020).

Experiment [1] relates to Clostridioides difficile. Kind of experiment: Antimicrobial activity against Clostridioides difficile CD10463 incubated for 20 to 24 hrs by broth microdilution method. The experiment is classed as functional. Put shortly:
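Broth microdilution in pre-reduced BHIS using two-fold serial dilutions and ~5 × 10⁵ cfu/mL inoculum. Incubated 20–24 h at 37°C, anaerobic (8% H₂, 8% CO₂, 84% N₂). MIC read by the Lambert-Pearson method; duplicates.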
(Broth dilution looks for growth in wells or tubes with falling amounts of substance.)

The test system of experiment [2] is Clostridioides difficile. As to the kind of experiment: Suppression of relapse of Clostridioides difficile 630 infection in cefoperazone-treated C57BL/6J mouse model of recurrent Clostridioides difficile 630 infection assessed as reduction in histopathological summary scores at 0.4 mg/ml, po for 5 days from day 4 to 9 after infection with spores measured on day day 14. Type of experiment: functional, organism-based.

For experiment [3], the system named is Clostridioides difficile. As to the kind of experiment: Suppression of relapse of Clostridioides difficile 630 infection in cefoperazone-treated C57BL/6J mouse model of recurrent Clostridioides difficile 630 infection assessed as reduction in microbial load in feces (total vegetative cells plus spores) at 0.4 mg/ml, po for 5 days from day 4 to 9 after infection with spores and measured on day 3 after drug cessation. Type of experiment: functional, organism-based. Put shortly:
(§1)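 Strain 630 spore challenge (10⁵, gavage) of cefoperazone-treated mice; vancomycin 0.4 mg/mL in drinking water on days 4–9. Feces diluted 1:10 in PBS and settled anaerobically 30 min. Ten-fold dilutions plated on TCCFA, incubated anaerobically at 37°C for 24 h. Result is CFU/g feces of total vegetative cells plus spores from unheated samples. Mixed-effect model with Tukey post test.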

In experiment [4] the test system is Clostridioides difficile. Kind of experiment: Suppression of relapse of Clostridioides difficile 630 infection in cefoperazone-treated C57BL/6J mouse model of recurrent Clostridioides difficile 630 infection assessed as reduction in microbial load (total vegetative cells plus spores) at 0.4 mg/ml, po for 5 days from day 4 to 9 after infection with spores and measured on day 7. The experiment is classed as functional, organism-based. The procedure, abridged: as §1

Experiment [5] has as its system Clostridioides difficile. Kind of experiment: Suppression of relapse of Clostridioides difficile 630 infection in cefoperazone-treated C57BL/6J mouse model of recurrent Clostridioides difficile 630 infection assessed as reduction in group-Proteobacteria level at 0.4 mg/ml, po for 5 days from day 4 to 9 after infection with spores measured on day day 14. Type of experiment: functional, organism-based. Put shortly:
(§2)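 Infection model: cefoperazone 0.5 mg/ml in drinking water for 5 days, 2-day washout, then 10⁵ strain 630 spores by gavage. Vancomycin 0.4 mg/mL in drinking water, days 4–9. Cecal tissue snips taken at day 14 necropsy; gut bacterial community profiled by 16S rRNA gene sequencing on Illumina MiSeq. n=6 per group.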

Experiment [6] concerns Clostridioides difficile. As to the kind of experiment: Suppression of relapse of Clostridioides difficile 630 infection in cefoperazone-treated C57BL/6J mouse model of recurrent Clostridioides difficile 630 infection assessed as reduction in group-Bacteroidaceae level at 0.4 mg/ml, po for 5 days from day 4 to 9 after infection with spores measured on day day 14. The experiment is classed as functional, organism-based. Put shortly: as §2

Experiment [7] relates to Clostridioides difficile. Kind of experiment: Suppression of relapse of Clostridioides difficile 630 infection in cefoperazone-treated C57BL/6J mouse model of recurrent Clostridioides difficile 630 infection assessed as reduction in body weight loss at 0.4 mg/ml, po for 5 days from day 4 to 9 after infection with spores and […] after drug cessation. Type of experiment: functional, organism-based. Put shortly:
(§3)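 Cefoperazone 0.5 mg/ml in drinking water for 5 days, then 2-day washout, in 5-week-old male and female C57BL/6J mice. Oral gavage of 10⁵ C. difficile 630 spores on day 0. Vancomycin 0.4 mg/mL given in drinking water ad libitum on days 4–9. Body weight recorded daily and clinical signs watched for 14 days; n=6 per group.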

Experiment [8] deals with Clostridioides difficile. As to the kind of experiment: Suppression of relapse of Clostridioides difficile 630 infection in cefoperazone-treated C57BL/6J mouse model of recurrent Clostridioides difficile 630 infection assessed as reduction in weight loss at 0.4 mg/ml, po for 5 days from day 4 to 9 after infection with spores and measured on day 14. The experiment is classed as functional. Set-up: scale not given: the % may be the effect or the level left. The procedure, abridged:
as §3

In experiment [9] the test system is Clostridioides difficile. Kind of experiment: Suppression of relapse of Clostridioides difficile 630 infection in cefoperazone-treated C57BL/6J mouse model of recurrent Clostridioides difficile 630 infection assessed as reduction in clinical illness at 0.4 mg/ml, po for 5 days from day 4 to 9 after infection with spores measured on day day 14. Type of experiment: functional, organism-based. Put shortly: as §3

Experiment [10] concerns Clostridioides difficile. As to the kind of experiment: Suppression of relapse of Clostridioides difficile 630 infection in cefoperazone-treated C57BL/6J mouse model of recurrent Clostridioides difficile 630 infection assessed as reduction in body weight loss at 0.4 mg/ml, po for 5 days from day 4 to 9 after infection with spores and […]. The experiment is classed as functional, organism-based. The procedure, abridged:
as §3

Each structure is given as a SMILES string. Converted amounts (≈) assume the structure as drawn. The source made the active and inactive calls. Where only a bound is given, the exact number is not on record here.

In the case of `O=C(Nc1ccc(Oc2ccc(Cl)cc2)c(Cl)c1)c1cc(Cl)cc(Cl)c1O`, the MIC in the experiment on Clostridioides difficile [1] is 0.11 µM (≈ 0.0487 µg/mL).

Turning to `O=C(Nc1cc([N+](=O)[O-])c(Oc2ccc(Cl)cc2)c([N+](=O)[O-])c1)c1cc(Cl)cc(Cl)c1O`, in the experiment with Clostridioides difficile [1], the MIC is > 2 µM.

For `N#Cc1cc(NC(=O)c2cc(Cl)cc(Cl)c2O)ccc1Oc1ccc(Cl)cc1`, the MIC against Clostridioides difficile [1] turned out to be 0.37 µM (≈ 0.16 µg/mL).

`O=C(Nc1ccc(Oc2ccc(Cl)cc2)c(F)c1)c1cc(Cl)cc(Cl)c1O` registered an MIC against Clostridioides difficile [1] of 0.135 µM (≈ 0.0576 µg/mL).

In turn, `O=C(Nc1ccc(Oc2ccc(Cl)cc2)cc1I)c1cc(Cl)cc(Cl)c1O` displayed an MIC against Clostridioides difficile [1] of 0.17 µM (≈ 0.0909 µg/mL).

Turning to `CN[C@H](CC(C)C)C(=O)N[C@H]1C(=O)N[C@@H](CC(N)=O)C(=O)N[C@H]2C(=O)N[C@H]3C(=O)N[C@H](C(=O)N[C@H](C(=O)O)c4cc(O)cc(O)c4-c4cc3ccc4O)[C@H](O)c3ccc(c(Cl)c3)Oc3cc2cc(c3O[C@@H]2O[C@H](CO)[C@@H](O)[C@H](O)[C@H]2O[C@H]2C[C@](C)(N)[C@H](O)[C@H](C)O2)Oc2ccc(cc2Cl)[C@H]1O` [VANCOMYCIN], the outcome in the experiment on Clostridioides difficile [2], in the experiment on Clostridioides difficile [3], in the experiment on Clostridioides difficile [5], with Clostridioides difficile [6], with Clostridioides difficile [7] and with Clostridioides difficile [9] was inactive. In addition, the outcome in the experiment with Clostridioides difficile [4] and with Clostridioides difficile [10] was Active. Also, the Activity in the experiment with Clostridioides difficile [8] is listed as 10 - 26%. This compound showed an MIC in the experiment on Clostridioides difficile [1] of 2.1 µM (≈ 3.04 µg/mL).

In the case of `O=C(Nc1ccc(Oc2ccc(Cl)cc2)c(Br)c1)c1cc(Cl)cc(Cl)c1O`, it took 0.1 µM (≈ 0.0488 µg/mL) to inhibit growth against Clostridioides difficile [1] (MIC).

The compound `O=C(Nc1ccc(Oc2ccc(Cl)cc2)c(I)c1)c1cc(Cl)cc(Cl)c1O` gave an MIC against Clostridioides difficile [1] of 0.6 µM (≈ 0.321 µg/mL).

`COc1cc(Oc2ccc(Cl)cc2)ccc1NC(=O)c1cc(Cl)cc(Cl)c1O`: the MIC with Clostridioides difficile [1] turned out to be 3.6 µM (≈ 1.58 µg/mL).

As for `O=C(Nc1cc(I)c(Oc2ccc(Cl)cc2)c(I)c1)c1cc(Cl)cc(Cl)c1O`, the MIC in the experiment on Clostridioides difficile [1] was 0.075 µM (≈ 0.0495 µg/mL).

In the experiment on Clostridioides difficile [1], `COc1cc(NC(=O)c2cc(Cl)cc(Cl)c2O)ccc1Oc1ccc(Cl)cc1` registered an MIC of 2.6 µM (≈ 1.14 µg/mL).

In the experiment with Clostridioides difficile [1], `O=C(Nc1ccc(Oc2ccc(Cl)cc2)cc1Br)c1cc(Cl)cc(Cl)c1O` showed an MIC of 0.18 µM (≈ 0.0878 µg/mL).

Compound `O=C(Nc1ccc(Oc2ccc(Cl)cc2)cc1)c1cc(Cl)cc(Cl)c1O` showed an MIC against Clostridioides difficile [1] of 1.4 µM (≈ 0.572 µg/mL).
